According to ChEMBL document CHEMBL1126775, “A pharmacological, crystallographic, and quantum chemical study of new inotropic agents” (J Med Chem, 1993):
Several values for one entry are separate records, joined by “and”; a condition that tells them apart may be missing. Equal values may be shown once.

Assays:
[1] = species: Cavia porcellus; experiment: Effect on inotropic response to 10 e-4 8-phenyltheophylline in electrically driven left atrium from reserpine-treated guinea pigs at 10 e-4 M; type: functional, Cardiac atrium
Summary of the method: (§1)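 Paced left atrium (1.5 Hz, 0.5 g load) from reserpine-pretreated guinea pigs. Test agent (10^-4 or 5×10^-5 M) added to perfusion 10 min before cumulative 8-phenyltheophylline (10^-6–10^-4 M). Developed tension as % increase over control. Mean ± SEM of four assays from four experiments; Student's t test against atria without the test agent.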

[2] = species: Cavia porcellus; experiment: Effect on inotropic response to 10 e-5 8-phenyltheophylline in electrically driven left atrium from reserpine-treated guinea pigs at 5 x 10 e-5 M; type: functional, Cardiac atrium; summary of the method: as §1
[3] = species: Cavia porcellus; experiment: Effect on inotropic response to 10 e-4 8-phenyltheophylline in electrically driven left atrium from reserpine-treated guinea pigs; type: functional, Cardiac atrium; summary of the method: as §1
[4] = species: Cavia porcellus; experiment: Effect on inotropic response to 3x 10 e-5 8-phenyltheophylline in electrically driven left atrium from reserpine-treated guinea pigs at 5 x 10 e-5 M; type: functional, Cardiac atrium; summary of the method: as §1
[5] = species: Cavia porcellus; experiment: Effect on inotropic response to 3 x 10 e-6 8-phenyltheophylline in electrically driven left atrium from reserpine-treated guinea pigs at 5 x 10 e-5 M; type: functional, Cardiac atrium; summary of the method: as §1
[6] = species: Cavia porcellus; experiment: Effect on frequency rate of spontaneously beating atria from reserpine treated guinea pigs at the concentration of 5 x 10 e-4 M (negative chronotropic ionotropic effect); type: functional
[7] = species: Cavia porcellus; experiment: Effect on contractile force of spontaneously beating atria from reserpine treated guinea pigs at the concentration of 2 x 10 e-3 M (negative ionotropic effect); type: functional
[8] = species: Cavia porcellus; experiment: Effect on frequency rate of spontaneously beating atria from reserpine treated guinea pigs at the concentration of 10 e-3 M (negative chronotropic ionotropic effect); type: functional
[9] = species: Cavia porcellus; experiment: Effect on inotropic response to 3 x 10 e-5 8-phenyltheophylline in electrically driven left atrium from reserpine-treated guinea pigs at 10 e-4 M; type: functional, Cardiac atrium; summary of the method: as §1
[10] = species: Cavia porcellus; experiment: Effect on contractile force of spontaneously beating atria from reserpine treated guinea pigs at the concentration of 10 e-3 M (negative ionotropic effect); type: functional
[11] = species: Cavia porcellus; experiment: Effect on contractile force of spontaneously beating atria from reserpine treated guinea pigs at the concentration of 10 e-5 M (negative ionotropic effect); type: functional
[12] = species: Cavia porcellus; experiment: Effect on inotropic response to 3 x 10 e-6 8-phenyltheophylline in electrically driven left atrium from reserpine-treated guinea pigs; type: functional, Cardiac atrium; summary of the method: as §1
[13] = species: Cavia porcellus; experiment: Effect on contractile force of spontaneously beating atria from reserpine treated guinea pigs at the concentration of 10 e-4 M (negative ionotropic effect); type: functional
[14] = species: Cavia porcellus; experiment: Effect on contractile force of spontaneously beating atria from reserpine treated guinea pigs at the concentration of 5x 10 e-5 M (negative ionotropic effect); type: functional
[15] = species: Cavia porcellus; experiment: Effect on inotropic response to 3 x 10 e-5 8-phenyltheophylline in electrically driven left atrium from reserpine-treated guinea pigs; type: functional, Cardiac atrium; summary of the method: as §1
[16] = species: Cavia porcellus; experiment: Effect on inotropic response to 10 e-6 8-phenyltheophylline in electrically driven left atrium from reserpine-treated guinea pigs at 10 e-4 M; type: functional, Cardiac atrium; summary of the method: as §1
[17] = species: Cavia porcellus; experiment: Effect on contractile force of spontaneously beating atria from reserpine treated guinea pigs at the concentration of 5x 10 e-4 M (negative ionotropic effect); type: functional
[18] = species: Cavia porcellus; experiment: Effect on inotropic response to 10 e-4 8-phenyltheophylline in electrically driven left atrium from reserpine-treated guinea pigs at 5 x 10 e-5 M; type: functional, Cardiac atrium; summary of the method: as §1
[19] = species: Cavia porcellus; experiment: Effect on inotropic response to 10 e-5 8-phenyltheophylline in electrically driven left atrium from reserpine-treated guinea pigs; type: functional, Cardiac atrium; summary of the method: as §1
[20] = species: Cavia porcellus; experiment: Effect on inotropic response to 10 e-6 8-phenyltheophylline in electrically driven left atrium from reserpine-treated guinea pigs; type: functional, Cardiac atrium; summary of the method: as §1
[21] = species: Cavia porcellus; experiment: Effect on frequency rate of spontaneously beating atria from reserpine treated guinea pigs at the concentration of 10 e-4 M (negative chronotropic ionotropic effect); type: functional
[22] = species: Cavia porcellus; experiment: Effect on frequency rate of spontaneously beating atria from reserpine treated guinea pigs at the concentration of 5 x 10 e-5 M (negative chronotropic ionotropic effect)
[23] = species: Cavia porcellus; experiment: Effect on inotropic response to 3 x 10 e-6 8-phenyltheophylline in electrically driven left atrium from reserpine-treated guinea pigs at 10 e-4 M; type: functional, Cardiac atrium; summary of the method: as §1
[24] = species: Cavia porcellus; experiment: Effect on inotropic response to 10 e-6 8-phenyltheophylline in electrically driven left atrium from reserpine-treated guinea pigs at 5 x 10 e-5 M; type: functional, Cardiac atrium; summary of the method: as §1
[25] = species: Cavia porcellus; experiment: Effect on frequency rate of spontaneously beating atria from reserpine treated guinea pigs at the concentration of 2 x 10 e-3 M (negative chronotropic ionotropic effect); type: functional
[26] = Logarithm of the sum of contributions of each atom to the total lipophilicity of the molecule; type: physicochemical; details: octanol/water
[27] = species: Cavia porcellus; experiment: Effect on inotropic response to 10 e-5 8-phenyltheophylline in electrically driven left atrium from reserpine-treated guinea pigs at 10 e-4 M; type: functional, Cardiac atrium; summary of the method: as §1

**Q.** What does the source list for `O=C(c1ccccc1)c1ccc(O)nc1-c1ccccc1`?
**A.** Increase [1]: 27.05%; Increase [2]: 14.44%; Increase [3]: 20.81%; Increase [4]: 17.41%; Increase [5]: 8.13%; Increase [6]: -24.37%; Increase [7]: -46.27%; Increase [8]: -32.89%; Increase [9]: 20.17%; Increase [10]: -43.71%; Increase [11]: -2.67%; Increase [12]: 7.33%; Increase [13]: -24.76%; Increase [14]: -7.3%; Increase [15]: 14.72%; Increase [16]: 4.56%; Increase [17]: -38.32%; Increase [18]: 25.91%; Increase [19]: 11.19%; Increase [20]: 4.27%; Increase [21]: -14.92%; Increase [22]: -4.26% and -9.3%; Increase [23]: 11.38%; Increase [24]: 5.7%; Increase [25]: -40.57%; logP [26]: 3.82; Increase [27]: 18.78%
